Results from different studies.
PIK3CB: Phosphatidylinositol 4,5-bisphosphate 3-kinase catalytic subunit beta isoform (PIK3CB, Homo sapiens, UniProt P42338)

target	assay	conditions	quantity	result	SMILES
PIK3CB	enzyme activity, inhibitor, ADP detection	10 µM	inhibition	82.9%	Cc1nc(NC(=O)N2CCC[C@H]2C(N)=O)sc1-c1ccnc(C(C)(C)C(F)(F)F)c1
Phosphatidylinositol 4,5-bisphosphate 3-kinase catalytic subunit beta isoform, with p85 (PIK3CB, Homo sapiens, UniProt P42338)	enzyme activity, inhibitor	1 µM	activity vs control	97%	CC(C)S(=O)(=O)c1ccc2nccc(Nc3ccc4sc(C5CCCC5)nc4c3)c2c1
PIK3CB	enzyme activity, inhibitor	1 µM	inhibition	0%	CC#CC(=O)N1CCC[C@H]1c1nc(-c2ccc(C(=O)Nc3ccccn3)cc2)c2c(N)nccn12
PIK3CB	binding, competition with immobilised ligand	0.5 µM	remaining binding	100%	CCCCC(=O)Nc1ccc(-c2ccc3ncn(CCC)c(=O)c3c2)cn1
PIK3CB	binding	1 µM	remaining binding	100%	CN1CCN(C(=O)c2ccc(NC(=O)Nc3ccc(N(C)c4ccnc(Nc5ccc(CS(C)(=O)=O)cc5)n4)cc3)cc2)CC1
PIK3CB	binding	0.1 µM	remaining binding	98%	C1=C/COCc2cc(ccc2OCCN2CCCC2)Nc2nccc(n2)-c2cccc(c2)COC/1
PIK3CB	enzyme activity, inhibitor	1 µM	inhibition	2%	C=CC(=O)N1CCC[C@@H](n2nc(-c3ccc(Oc4ccccc4)cc3)c3c(N)ncnc32)C1
PIK3CB	binding	1 µM	remaining binding	100%	Cc1ccc(NC(=O)c2ccnc(C(F)(F)F)c2)cc1-c1cc(OCCO)nc(N2CCOCC2)c1
